Screening results from PubChem.
zfTRPN1 agonist – zebrafish TRPN1 channel agonists, primary screen, cell-based, HEK293, calcium fluorescence; hit rate 0.18% among 220,000; activation, % at 3 µM; HEK293 zebrafish TRPN1-YFP, Fluo-8 calcium fluorescence; 100% = response to 87 µM carbachol; transient receptor potential cation channel N1 (TRPN1/NompC), Danio rerio;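 active means activation above its plate's cutoff, the mean activation of test wells on that plate plus 3 SD, cut at about 19% in these data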;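 further: 0% = DMSO alone and 100% = 87 µM carbachol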
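Material: zebrafish TRPN1-YFP in HEK293 cells; Doses: single test compound dose, 3 µM nominal, 0.3% DMSO; Timing: dye loading 1 h at 37 °C, then 30 min room temperature; Technique: intracellular calcium fluorescence with Fluo-8; Benchmarks: high carbachol 87 µM, low DMSO alone.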
OX1R antag-1 – antagonists of human orexin 1 receptor (OX1R); hit rate 1.8% among 330,000; OX1R-expressing cells, FRET antagonist read-out; inhibition, % at 6.6 µM; Orexin/Hypocretin receptor type 1 (Homo sapiens), O43613; in the data active means inhibition mostly above about 38%, no sharp cut-off; inactive means mostly below about 40%;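 further: 0% = agonist challenge alone and 100% = reference antagonist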
Target sequence (O43613 whole entry, looked up): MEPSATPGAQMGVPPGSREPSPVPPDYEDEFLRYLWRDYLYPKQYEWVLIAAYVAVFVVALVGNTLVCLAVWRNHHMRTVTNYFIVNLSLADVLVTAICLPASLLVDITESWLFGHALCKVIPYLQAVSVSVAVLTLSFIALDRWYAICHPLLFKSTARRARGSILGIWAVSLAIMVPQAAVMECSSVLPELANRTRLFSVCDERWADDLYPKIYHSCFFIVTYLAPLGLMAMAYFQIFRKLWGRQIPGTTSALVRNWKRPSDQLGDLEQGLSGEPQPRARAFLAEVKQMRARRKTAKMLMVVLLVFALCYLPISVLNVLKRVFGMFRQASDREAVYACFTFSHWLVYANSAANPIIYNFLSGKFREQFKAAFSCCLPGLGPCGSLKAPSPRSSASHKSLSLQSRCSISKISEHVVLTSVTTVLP
OX1R antag-2 – OX1R (HCRTR1) antagonists, primary screen, fluorescence, CHO/OX1R cells, Fluo-8 calcium, orexin A; Fluo-8 calcium fluorescence; Orexin/Hypocretin receptor type 1 (Homo sapiens), O43613; inhibition, % at 5 µM; hit rate 0.43% among 330,000;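 active means inhibition above its plate's threshold, mean inhibition of all tested compounds on the plate plus 3 SD, cut at about 37% in these data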;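 further: 0% = orexin A challenge wells and 100% = SB-334867-A antagonist wells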
TRPML3 agonist – human TRPML3 channel agonists, primary screen, cell-based, HEK293 TRPML3-YFP, Fluo-8 calcium fluorescence, 3 µM. AID 1448, 2008. 100% = the carbachol control signal. activation, % at 3 µM. Mucolipin-3 (Homo sapiens), Q8TDD5. hit rate 0.29% among 220,000;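 active means activation above its plate's cutoff, the mean activation of the plate's test wells plus 3 SD, cut at about 12% in these data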;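 further: 0% = DMSO only wells and 100% = carbachol wells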
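Test system: HEK293 cells stably carrying human TRPML3-YFP; Doses: single dose, 3 µM final nominal compound, 0.3% DMSO final; Schedule: dye loading 1 h 37 °C then 30 min ambient, 125 s read; Technique: Fluo-8 calcium fluorescence; Benchmarks: high control carbachol 87 µM, low control DMSO.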
CHO parental Ca – ATP-evoked calcium signal inhibitors, parental CHO, primary screen, counter-screen for OX1R antagonist project, cell-based, fluorescence, Fluo-8 calcium dye; AID 463079, 2010; inhibition, % at 5.6 µM; parental CHO-K1, ATP-induced calcium, Fluo-8 fluorescence; hit rate 0.63% among 330,000;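 active means inhibition above that plate's mean sample inhibition plus 3 SD, cut at about 26% in these data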;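 further: 0% = ATP-challenged DMSO wells and 100% = DMSO wells without ATP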
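material = parental CHO cells | also added = ATP as calcium-mobilizing challenge | dosing = single point at 5.6 µM | detection = intracellular calcium via Fluo-8 no-wash fluorescent dye | read-out = % inhibition | benchmarks = low control ATP plus DMSO, high control DMSO only | repeats = one well per compound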
OX1R Fluo8 conf – OX1R (HCRTR1) antagonists, confirmation, fluorescence, CHO/OX1R cells, Fluo-8 calcium, orexin A | shares compounds with OX1R antag-2 | orexin A calcium Fluo-8 fluorescence | inhibition, % at 5 µM | hit rate 38% among 1,100 | AID 492963, 2010; in the data active means inhibition above about 29%;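 further: 0% = agonist challenge alone and 100% = reference antagonist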
CHO Ca counter – ATP-evoked calcium inhibition in parental CHO, counter-screen for OX1R antagonist project, cell-based, fluorescence, CHO-K1, triplicate; shares compounds with OX1R antag-2; ATP-induced calcium, Fluo-8 fluorescence; inhibition, % at 5.6 µM; hit rate 9.3% among 1,100; AID 492965, 2010;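 active means inhibition above a per-plate limit, the mean inhibition of that plate's test compounds plus 3 SD, cut at about 25% in these data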;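 further: 0% = ATP challenge with DMSO and 100% = DMSO without ATP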
Starred values were filed as active, the others as inactive; x = not tested or not shown. Compounds with a hit are over-represented: about 2.5% of the library has one in this group of screens.

SMILES	zfTRPN1 agonist	OX1R antag-1	OX1R antag-2	TRPML3 agonist	CHO parental Ca	OX1R Fluo8 conf	CHO Ca counter
O=C(NNC(=O)c1ccccc1[N+](=O)[O-])c1cnccn1	0	8	-5	1	-6	x	x
COc1ccc(NC(=O)CC2SC(N3CCOCC3)=NC2=O)cc1OC (stereo not given)	x	4	-16	x	-10	x	x
C=CCn1c(CCCOc2ccc(Cl)cc2Cl)nnc1SCC(=O)Nc1nccs1	-1	43	36	1	5	23	8
CC(NCC(=O)Nc1cc(S(=O)(=O)N2CCCCCC2)ccc1Cl)c1ccccc1 (stereo not given)	0	24	27	4	22	28	26*
O=[N+]([O-])c1ccc(N/N=C2/CCCCC2c2ccccn2)cc1 (stereo not given)	1	x	x	0	x	x	x
O=C(Nc1cccc(OC(=O)c2ccco2)c1)c1ccco1	1	7	-20	0	-8	x	x
Cc1cccc(NC(=S)NCc2ccccc2Cl)c1C	x	36	66*	x	-5	-9	-11
COc1cc(C(=O)NCCc2ccc(S(=O)(=O)N3CCCC3)cc2)cc(OC)c1OC	0	3	-38	1	-14	x	x
COc1ccc(C(=O)NC(=S)NNC(=O)c2cccc(C)c2)cc1	x	11	36	x	24	31*	13
O=C(Nc1ccccc1)Nc1cccc(C(F)(F)F)c1	24*	64	33	14*	10	0	21
CC(=O)NC(NC(=S)Nc1ccc(N=Nc2ccccc2)cc1)C(Cl)(Cl)Cl (stereo not given)	2	5	37	0	23	41*	15
O=S(=O)(c1ccc2c(c1)OCCO2)N1CCN(Cc2ccccc2)CC1	-2	15	28	0	-2	-4	-4
COc1ccccc1N(C)S(=O)(=O)c1ccc(C(=O)N(C)Cc2ccc(Cl)s2)cc1	x	12	-10	x	-23	x	x
Cc1ccc(C)c(S(=O)(=O)N2CCCOC2CNC(=O)C(=O)NC2CCCC2)c1 (stereo not given)	x	24	-20	x	-19	x	x
CC/C(=N/NC(=O)c1ccccc1O)c1c(C)[nH]n(-c2ccccc2)c1=O	x	5	-9	x	-13	x	x
CCN(CC)c1ccc(/C=c2/sc3nnc(-c4ccccc4C)n3c2=O)cc1	4	24	32	2	15	44*	40*
O=[N+]([O-])c1ccc(Cl)c(S(=O)(=O)NCCc2ccccn2)c1	x	26	-17	x	-9	x	x
COc1ccc(CN([C@H](CO)CC(C)C)S(=O)(=O)N(Cc2ccccc2)[C@H](CO)CC(C)C)cc1	x	14	67*	x	29	4	-13
CC(=O)Nc1ccc(S(=O)(=O)N2CCSC2c2ccccc2Cl)cc1 (stereo not given)	3	39	26	0	22	7	5
CCC(=O)Nc1ccc(N2CCN(C(=O)c3cccs3)CC2)cc1	-1	29	-5	1	-3	x	x
O=C(COC(=O)C12CC3CC(CC(Br)(C3)C1)C2)Nc1cccc(S(=O)(=O)N2CCOCC2)c1	x	14	47*	x	10	32*	6
O=C(CSc1ccc2ccccc2c1Br)Nc1cccc(S(=O)(=O)NC2=NCCCCC2)c1	1	36	30	1	-2	17	-15
Cc1[nH]c2ccc(C(=O)NCCN3CCOCC3)cc2c1C	x	8	-63	x	5	x	x
CCOC(=O)c1cc(-c2cccc([N+](=O)[O-])c2)on1	1	26	11	1	19	x	x
COc1ccccc1NC(=O)C(=O)NCC1CCCN1S(=O)(=O)c1cccs1 (stereo not given)	x	51	-22	x	-28	x	x
SMILES	zfTRPN1 agonist	OX1R antag-1	OX1R antag-2	TRPML3 agonist	CHO parental Ca	OX1R Fluo8 conf	CHO Ca counter
O=C(N/N=C/c1ccccn1)c1cc(-c2ccc(Br)cc2)nc2ccccc12	0	24	50*	0	20	40*	23
O=[N+]([O-])c1c(Nc2ccc(Br)cc2)ccc2nonc12	x	13	-10	x	-4	x	x
COc1ccccc1NC(=O)Nc1ccc(-n2ccc(C(F)(F)F)n2)cc1	2	7	34	0	-3	5	4
O=C(O)CN(Cc1ccccc1)S(=O)(=O)c1ccc2c(c1)OCCO2	0	33	39	1	-5	3	5
COc1cc(/C=C/C(O)=C/C(=O)/C=C/c2ccc(O)cc2)ccc1O	x	4	48	x	25	18	18
O=[N+]([O-])c1ccc(Cl)cc1CNc1ccc(F)c(F)c1	-1	21	38	0	-11	1	-4
Fc1ccc(NC(=S)N2CCN(c3cccc(C(F)(F)F)c3)CC2)cc1	0	13	1	1	5	x	x
Cc1[nH]c(=O)[nH]c(=O)c1S(=O)(=O)N1CCCC(C(=O)NCCc2ccc(Cl)cc2)C1 (stereo not given)	-1	25	33	0	0	1	-7
CCN1C/C(=C/c2ccc(N3CCOCC3)cc2)C(=O)/C(=C/c2ccc(N3CCOCC3)cc2)C1	9	31	46	11	34	34*	34*
Cc1ccc(-n2nnnc2-c2cnc(N3CCCC3)nc2C(F)(F)F)cc1	-1	7	-5	0	28	x	x
CC(C)(C)N(NC(=O)Nc1ccc(Cl)c(Cl)c1)C(=O)c1ccccc1	8	20	73*	3	29	8	10
C=CCN1C(=O)C(O)(CC(=O)c2ccccc2)c2ccccc21 (stereo not given)	1	7	-22	1	-2	x	x
COc1ccc(C2NC3=C(CCC3)C3(C#N)C4(N=C(N)C23C#N)OCCO4)cc1 (stereo not given)	1	40	36	0	-8	3	-1
C/C(=N\NC(=O)C(N)=O)c1cccc([N+](=O)[O-])c1	2	18	21	0	13	x	x
COC(=O)C1=C(C)N(Cc2ccccc2)C(=NCc2cccc(Cl)c2)N[C@H]1c1cccc(F)c1	x	11	61*	x	21	51*	9
COC(=O)c1[nH]c2cc(OC)c(OC)cc2c1/C=N/Nc1ccccc1	x	4	-7	x	-10	x	x
Cc1ccc(-c2nnc(Nc3ccc4c(c3)OCO4)c3ccccc23)cc1S(=O)(=O)NCCO	0	20	8	0	16	x	x
